From ChEMBL document CHEMBL6078712, “Triterpenoid phthalimides as selective anti-cancer agents targeting mitochondrial apoptosis” (Eur J Med Chem, 2025)
pIC50: −log10 of the molar value.

Key:
HCT 116 TP53(-/-) = test: Cytotoxicity against human HCT116-p53-null cells assessed as inhibition of cell growth incubated for 72 hrs by MTS assay; format: functional, cell-based
In short: (§1)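 MTS assay on eight human cancer lines and two non-tumour fibroblast lines. IC50 is the concentration that inhibits cell growth by 50 %. SD typically up to 15 % of the mean.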

[1] = Cytotoxicity against human BJ cells assessed as inhibition of cell growth incubated for 72 hrs by MTS assay; format: toxicity, cell-based; in short: as §1
CCRF-CEM = test: Cytotoxicity against human CCRF-CEM cells assessed as inhibition of cell growth incubated for 72 hrs by MTS assay; format: functional, cell-based; in short: as §1
[2] = Cytotoxicity against human MRC5 cells assessed as inhibition of cell growth incubated for 72 hrs by MTS assay; format: toxicity, cell-based; in short: as §1
U2OS = test: Cytotoxicity against human U2OS cells assessed as inhibition of cell growth incubated for 72 hrs by MTS assay; format: functional, cell-based; in short: as §1
CEM-DNR = test: Cytotoxicity against human CEM-DNR cells assessed as inhibition of cell growth incubated for 72 hrs by MTS assay; format: functional, cell-based; in short: as §1
HCT-116 = test: Cytotoxicity against human HCT-116 cells assessed as inhibition of cell growth incubated for 72 hrs by MTS assay; format: functional, cell-based; details: HCT-116, 72 h; in short: as §1
[3] = Cytotoxicity against human K562-Tax cells assessed as inhibition of cell growth incubated for 72 hrs by MTS assay; format: functional, cell-based; in short: as §1
A549 = test: Cytotoxicity against human A549 cells assessed as inhibition of cell growth incubated for 72 hrs by MTS assay; format: functional, cell-based; details: A549, 72 h; in short: as §1
K562 = test: Cytotoxicity against human K562 cells assessed as inhibition of cell growth incubated for 72 hrs by MTS assay; format: functional, cell-based; details: K562, 72 h; in short: as §1

COC(=O)c1ccc([C@@H]2CC[C@]3(CO)CC[C@]4(C)[C@H](CC[C@@H]5[C@@]6(C)CC[C@H](O)C(C)(C)[C@@H]6CC[C@]54C)[C@@H]23)cc1C(=O)OC
pIC50 (HCT 116 TP53(-/-)): < 4.30 | IC50 at 72 h [1]: > 50 µM | pIC50 (CCRF-CEM): < 4.30 | IC50 at 72 h [2]: > 50 µM | pIC50 (U2OS): < 4.30 | pIC50 (CEM-DNR): 4.71 | pIC50 (HCT-116): < 4.30 | pIC50 [3]: 4.99 | pIC50 (A549): < 4.30 | pIC50 (K562): < 4.30

COc1ccc(N2C(=O)c3ccc([C@@H]4CC[C@]5(CO)CC[C@]6(C)[C@H](CC[C@@H]7[C@@]8(C)CC[C@H](OC(C)=O)C(C)(C)[C@@H]8CC[C@]76C)[C@@H]45)cc3C2=O)cc1
pIC50 (HCT 116 TP53(-/-)): < 4.30 | IC50 at 72 h [1]: > 50 µM | pIC50 (CCRF-CEM): < 4.30 | IC50 at 72 h [2]: > 50 µM | pIC50 (U2OS): < 4.30 | pIC50 (CEM-DNR): < 4.30 | pIC50 (HCT-116): < 4.30 | pIC50 [3]: < 4.30 | pIC50 (A549): < 4.30 | pIC50 (K562): < 4.30

CC(=O)OC[C@]12CC[C@@H](c3ccc4c(c3)C(=O)NC4=O)[C@@H]1[C@H]1CC[C@@H]3[C@@]4(C)CC[C@H](OC(C)=O)C(C)(C)[C@@H]4CC[C@@]3(C)[C@]1(C)CC2
pIC50 (HCT 116 TP53(-/-)): < 4.30 | IC50 at 72 h [1]: > 50 µM | pIC50 (CCRF-CEM): < 4.30 | IC50 at 72 h [2]: > 50 µM | pIC50 (U2OS): < 4.30 | pIC50 (CEM-DNR): < 4.30 | pIC50 (HCT-116): < 4.30 | pIC50 [3]: < 4.30 | pIC50 (A549): < 4.30 | pIC50 (K562): < 4.30

CC1(C)[C@@H](O)CC[C@]2(C)[C@H]3CC[C@@H]4[C@H]5[C@H](c6cc7c(c(-c8ccccc8)c6)C(=O)N(c6ccc(C#N)cc6)C7=O)CC[C@]5(C(=O)O)CC[C@@]4(C)[C@]3(C)CC[C@@H]12
pIC50 (HCT 116 TP53(-/-)): < 4.30 | IC50 at 72 h [1]: > 50 µM | pIC50 (CCRF-CEM): 4.85 | IC50 at 72 h [2]: > 50 µM | pIC50 (U2OS): < 4.30 | pIC50 (CEM-DNR): < 4.30 | pIC50 (HCT-116): < 4.30 | pIC50 [3]: < 4.30 | pIC50 (A549): < 4.30 | pIC50 (K562): < 4.30

CC1(C)[C@@H](O)CC[C@]2(C)[C@H]3CC[C@@H]4[C@H]5[C@H](c6cc(C#N)c(C#N)c(-c7ccccc7)c6)CC[C@]5(C(=O)O)CC[C@@]4(C)[C@]3(C)CC[C@@H]12
pIC50 (HCT 116 TP53(-/-)): 4.50 | IC50 at 72 h [1]: 36.2 µM | pIC50 (CCRF-CEM): 5.22 | IC50 at 72 h [2]: 25.7 µM | pIC50 (U2OS): 4.72 | pIC50 (CEM-DNR): 4.86 | pIC50 (HCT-116): 4.58 | pIC50 [3]: 5.15 | pIC50 (A549): 4.68 | pIC50 (K562): 4.56

COC(=O)c1cc([C@@H]2CC[C@]3(CO)CC[C@]4(C)[C@H](CC[C@@H]5[C@@]6(C)CC[C@H](O)C(C)(C)[C@@H]6CC[C@]54C)[C@@H]23)cc(-c2ccccc2)c1C(=O)OC
pIC50 (HCT 116 TP53(-/-)): < 4.30 | IC50 at 72 h [1]: > 50 µM | pIC50 (CCRF-CEM): < 4.30 | IC50 at 72 h [2]: > 50 µM | pIC50 (U2OS): < 4.30 | pIC50 (CEM-DNR): < 4.30 | pIC50 (HCT-116): < 4.30 | pIC50 [3]: < 4.30 | pIC50 (A549): < 4.30 | pIC50 (K562): < 4.30
